Laboratory results published in ChEMBL document CHEMBL1132954, “Synthesis and structure-activity relationships of chiral allosteric modifiers of hemoglobin” (2000).
Several values for one entry are separate records, joined by “and”; a condition that tells them apart may be missing. Equal entries are not always repeated.

Species: Homo sapiens
Experiment: (§1) P50e is the value in the presence of the effector in whole blood in experiment 1 (in vitro)
Format: functional
Outline: (§2)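 Heparinized whole blood from healthy volunteers, kept on ice, was given the effector sodium salt from a 200 mM DMSO stock to 5.0 mM final. It was tonometered about 10-12 min at 37 °C and equilibrated at 20%, 40% and 60% O₂. pH, pCO₂, pO₂ and sO₂ were read by blood gas analyzer and co-oximeter, at least in duplicate. ΔP50 = P50e − P50c.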

Structure (SMILES) | P50e
Cc1cc(C)cc(NC(=O)Cc2ccc(OC(C)C(=O)O)cc2)c1 (single isomer, unassigned; (-)) | 39.7 mmHg
Cc1cc(C)cc(NC(=O)Cc2ccc(OC3(C(=O)O)CCCC3)cc2)c1 | 74.7 mmHg
Cc1cc(C)cc(NC(=O)Cc2ccc(OC(C)C(=O)O)cc2)c1 (racemic) | 47.2 mmHg
Cc1cc(C)cc(NC(=O)Cc2ccc(OC(C)C(=O)O)cc2)c1 (single isomer, unassigned; (+)) | 47.4 mmHg
Cc1cc(C)cc(NC(=O)Cc2ccc(OC3(C(=O)O)CCCC3C)cc2)c1 (racemic) | 66 mmHg
Cc1cc(C)cc(NC(=O)Cc2ccc(O[C@]3(C(=O)O)CCC[C@H]3C)cc2)c1 | 78.5 mmHg
Cc1cc(C)cc(NC(=O)Cc2ccc(OC(C)(C)C(=O)O)cc2)c1 [EFAPROXIRAL] | 76.5 mmHg

Species: Homo sapiens
Experiment: (§3) P50e is the value in the presence of the effector in whole blood in experiment 2 (in vitro)
Format: functional
Outline: as §2

Structure (SMILES) | P50e
Cc1cc(C)cc(NC(=O)Cc2ccc(OC(C)C(=O)O)cc2)c1 (single isomer, unassigned; (-)) | 40.5 mmHg
Cc1cc(C)cc(NC(=O)Cc2ccc(OC3(C(=O)O)CCCC3)cc2)c1 | 67.7 mmHg
Cc1cc(C)cc(NC(=O)Cc2ccc(OC(C)C(=O)O)cc2)c1 (racemic) | 43.5 mmHg
Cc1cc(C)cc(NC(=O)Cc2ccc(OC(C)C(=O)O)cc2)c1 (single isomer, unassigned; (+)) | 48.7 mmHg
Cc1cc(C)cc(NC(=O)Cc2ccc(OC3(C(=O)O)CCCC3C)cc2)c1 (racemic) | 67.2 mmHg
Cc1cc(C)cc(NC(=O)Cc2ccc(O[C@]3(C(=O)O)CCC[C@H]3C)cc2)c1 | 72.5 mmHg
Cc1cc(C)cc(NC(=O)Cc2ccc(OC(C)(C)C(=O)O)cc2)c1 [EFAPROXIRAL] | 73.4 mmHg

Target: T1, Hemoglobin HbA (Homo sapiens) (UniProt P69905+P68871)
Experiment: Ratio of P50e to P50c (P50 control value with no effector present, 5 mmHg)
Format: functional
Outline: (§4)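 Purified stripped human adult Hb in 50 mM bis-Tris, 100 mM NaCl, pH 7.2, at 60-70 µM heme, with effector at 0.5 mM. Catalase and EDTA were added, and the sample was saturated with carbogen. The curve was recorded on a Hemox analyzer as O₂ pressure was lowered over 45-60 min, with saturation read at 577/586.2 nm. P50 came from linear regression of 40-60% saturation points. Single runs, each with its own no-effector control.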

T1 sequence (P68871 2-147 partner limits assumed): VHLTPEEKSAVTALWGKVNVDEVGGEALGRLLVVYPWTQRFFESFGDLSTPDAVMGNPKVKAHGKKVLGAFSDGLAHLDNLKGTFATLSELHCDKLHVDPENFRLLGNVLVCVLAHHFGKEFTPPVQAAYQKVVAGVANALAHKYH
T1 sequence (P69905 2-142 limits assumed): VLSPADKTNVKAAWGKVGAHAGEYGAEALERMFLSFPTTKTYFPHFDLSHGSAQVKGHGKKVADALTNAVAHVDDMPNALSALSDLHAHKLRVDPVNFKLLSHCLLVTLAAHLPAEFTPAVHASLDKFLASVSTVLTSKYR

Structure (SMILES) | P50e/P50c
Cc1cc(C)cc(NC(=O)Cc2ccc(O[C@@]3(C(=O)O)CCC[C@@H]3C)cc2)c1 | 4
CCCC(C)(Oc1ccc(CC(=O)Nc2cc(C)cc(C)c2)cc1)C(=O)O (stereo unspecified) | 2.3
CCC(Oc1ccc(CC(=O)Nc2cc(C)cc(C)c2)cc1)C(=O)O (stereo in doubt; 32) | 2.6
CCCC(Oc1ccc(CC(=O)Nc2cc(C)cc(C)c2)cc1)C(=O)O (stereo unspecified) | 3.2
CCC(C)(Oc1ccc(CC(=O)Nc2ccc3c(c2)CCC3)cc1)C(=O)O (stereo unspecified) | 2.1
Cc1cc(C)cc(NC(=O)Cc2ccc(OC3(C(=O)O)CCOC3C)cc2)c1 (stereo unspecified) | 1.5
CCC(Oc1ccc(CC(=O)Nc2cc(C)cc(C)c2)cc1)C(=O)O (single isomer, unassigned; (+)) | 3.6
Cc1cc(C)cc(NC(=O)Cc2ccc(O[C@]3(C(=O)O)CCO[C@H]3C)cc2)c1 | 1.9
CC(C)(Oc1ccc(CC(=O)Nc2ccc3c(c2)CCC3)cc1)C(=O)O | 3
Cc1cc(C)cc(NC(=O)Cc2ccc(OC3(C(=O)O)CCC(C)C3)cc2)c1 (stereo unspecified) | 2.6
CCC(Oc1ccc(CC(=O)Nc2cc(C)cc(C)c2)cc1)C(=O)O (single isomer, unassigned; (-)) | 2
CCC(C)(Oc1ccc(CC(=O)Nc2cc(C)cc(C)c2)cc1)C(=O)O (single isomer, unassigned; (+)) | 3.5
Cc1cc(C)cc(NC(=O)Cc2ccc(OC3(C(=O)O)CCCC(C)C3)cc2)c1 (stereo unspecified) | 2.1
Cc1cc(C)cc(NC(=O)Cc2ccc(OC3(C(=O)O)CCCC3)cc2)c1 | 5.1
Cc1cc(C)cc(NC(=O)Cc2ccc(OC3(C(=O)O)CCCC3C)cc2)c1 (racemic) | 4.3
Cc1cc(C)cc(NC(=O)Cc2ccc(O[C@]3(C(=O)O)CCC[C@H]3C)cc2)c1 | 6.1
Cc1cc(C)cc(NC(=O)Cc2ccc(OC(C)(C)C(=O)O)cc2)c1 [EFAPROXIRAL] | 4.7

System: not listed separately
Experiment: (§5) P50C is the control value in whole blood in experiment.
Format: functional, Homo sapiens
Outline: as §2

Structure (SMILES) | P50c
Cc1cc(C)cc(NC(=O)Cc2ccc(O[C@@]3(C(=O)O)CCC[C@@H]3C)cc2)c1 | 25.7 mmHg

Target: T1, Hemoglobin HbA (Homo sapiens)
Experiment: Oxygen pressure at which hemoglobin is 50% saturated with oxygen in the presence of the effector.
Format: functional
Outline: as §4

Structure (SMILES) | P50e
Cc1cc(C)cc(NC(=O)Cc2ccc(O[C@@]3(C(=O)O)CCC[C@@H]3C)cc2)c1 | 19.9 mmHg
CCCC(C)(Oc1ccc(CC(=O)Nc2cc(C)cc(C)c2)cc1)C(=O)O (stereo unspecified) | 11.7 mmHg
CCC(Oc1ccc(CC(=O)Nc2cc(C)cc(C)c2)cc1)C(=O)O (stereo in doubt; 32) | 13 mmHg
CCCC(Oc1ccc(CC(=O)Nc2cc(C)cc(C)c2)cc1)C(=O)O (stereo unspecified) | 16.1 mmHg
CCC(C)(Oc1ccc(CC(=O)Nc2ccc3c(c2)CCC3)cc1)C(=O)O (stereo unspecified) | 10.6 mmHg
Cc1cc(C)cc(NC(=O)Cc2ccc(OC3(C(=O)O)CCOC3C)cc2)c1 (stereo unspecified) | 7.6 mmHg
CCC(Oc1ccc(CC(=O)Nc2cc(C)cc(C)c2)cc1)C(=O)O (single isomer, unassigned; (+)) | 18 mmHg
Cc1cc(C)cc(NC(=O)Cc2ccc(O[C@]3(C(=O)O)CCO[C@H]3C)cc2)c1 | 9.3 mmHg
CC(C)(Oc1ccc(CC(=O)Nc2ccc3c(c2)CCC3)cc1)C(=O)O | 15.3 mmHg
Cc1cc(C)cc(NC(=O)Cc2ccc(OC3(C(=O)O)CCC(C)C3)cc2)c1 (stereo unspecified) | 12.9 mmHg
CCC(Oc1ccc(CC(=O)Nc2cc(C)cc(C)c2)cc1)C(=O)O (single isomer, unassigned; (-)) | 9.8 mmHg
CCC(C)(Oc1ccc(CC(=O)Nc2cc(C)cc(C)c2)cc1)C(=O)O (single isomer, unassigned; (+)) | 17.4 mmHg
Cc1cc(C)cc(NC(=O)Cc2ccc(OC3(C(=O)O)CCCC(C)C3)cc2)c1 (stereo unspecified) | 10.3 mmHg
Cc1cc(C)cc(NC(=O)Cc2ccc(OC3(C(=O)O)CCCC3)cc2)c1 | 25.7 mmHg
Cc1cc(C)cc(NC(=O)Cc2ccc(OC3(C(=O)O)CCCC3C)cc2)c1 (racemic) | 21.6 mmHg
Cc1cc(C)cc(NC(=O)Cc2ccc(O[C@]3(C(=O)O)CCC[C@H]3C)cc2)c1 | 30.7 mmHg
Cc1cc(C)cc(NC(=O)Cc2ccc(OC(C)(C)C(=O)O)cc2)c1 [EFAPROXIRAL] | 23.4 mmHg

System: not listed separately
Experiment: Hill coefficient at 50% saturation in the presence of effector

Structure (SMILES) | Hill coefficient (n50)
Cc1cc(C)cc(NC(=O)Cc2ccc(O[C@@]3(C(=O)O)CCC[C@@H]3C)cc2)c1 | 2.6 and 1.8
CCCC(C)(Oc1ccc(CC(=O)Nc2cc(C)cc(C)c2)cc1)C(=O)O (stereo unspecified) | 2.7
CCC(Oc1ccc(CC(=O)Nc2cc(C)cc(C)c2)cc1)C(=O)O (stereo in doubt; 32) | 2.7
CCCC(Oc1ccc(CC(=O)Nc2cc(C)cc(C)c2)cc1)C(=O)O (stereo unspecified) | 2.5
CCC(C)(Oc1ccc(CC(=O)Nc2ccc3c(c2)CCC3)cc1)C(=O)O (stereo unspecified) | 2.3
Cc1cc(C)cc(NC(=O)Cc2ccc(OC3(C(=O)O)CCOC3C)cc2)c1 (stereo unspecified) | 2.4
CCC(Oc1ccc(CC(=O)Nc2cc(C)cc(C)c2)cc1)C(=O)O (single isomer, unassigned; (+)) | 2.7
Cc1cc(C)cc(NC(=O)Cc2ccc(O[C@]3(C(=O)O)CCO[C@H]3C)cc2)c1 | 2.6
CC(C)(Oc1ccc(CC(=O)Nc2ccc3c(c2)CCC3)cc1)C(=O)O | 2.6
Cc1cc(C)cc(NC(=O)Cc2ccc(OC3(C(=O)O)CCC(C)C3)cc2)c1 (stereo unspecified) | 2.5
CCC(Oc1ccc(CC(=O)Nc2cc(C)cc(C)c2)cc1)C(=O)O (single isomer, unassigned; (-)) | 2.8
CCC(C)(Oc1ccc(CC(=O)Nc2cc(C)cc(C)c2)cc1)C(=O)O (single isomer, unassigned; (+)) | 2.4
Cc1cc(C)cc(NC(=O)Cc2ccc(OC3(C(=O)O)CCCC(C)C3)cc2)c1 (stereo unspecified) | 2.5
Cc1cc(C)cc(NC(=O)Cc2ccc(OC3(C(=O)O)CCCC3)cc2)c1 | 2.4 and 1.66
Cc1cc(C)cc(NC(=O)Cc2ccc(OC3(C(=O)O)CCCC3C)cc2)c1 (racemic) | 2.3 and 1.6
Cc1cc(C)cc(NC(=O)Cc2ccc(O[C@]3(C(=O)O)CCC[C@H]3C)cc2)c1 | 2.4 and 1.6
Cc1cc(C)cc(NC(=O)Cc2ccc(OC(C)(C)C(=O)O)cc2)c1 [EFAPROXIRAL] | 2.3 and 1.47

Species: Homo sapiens
Experiment: as §5
Format: functional
Outline: as §2

Structure (SMILES) | P50c | P50C
Cc1cc(C)cc(NC(=O)Cc2ccc(OC(C)C(=O)O)cc2)c1 (single isomer, unassigned; (-)) | 27.8 mmHg | 
Cc1cc(C)cc(NC(=O)Cc2ccc(OC3(C(=O)O)CCCC3)cc2)c1 |  | 28.9 mmHg
Cc1cc(C)cc(NC(=O)Cc2ccc(OC(C)C(=O)O)cc2)c1 (racemic) | 27.2 mmHg | 
Cc1cc(C)cc(NC(=O)Cc2ccc(OC(C)C(=O)O)cc2)c1 (single isomer, unassigned; (+)) | 27.3 mmHg | 
Cc1cc(C)cc(NC(=O)Cc2ccc(OC3(C(=O)O)CCCC3C)cc2)c1 (racemic) | 26.5 mmHg | 
Cc1cc(C)cc(NC(=O)Cc2ccc(O[C@]3(C(=O)O)CCC[C@H]3C)cc2)c1 | 27.9 mmHg | 
Cc1cc(C)cc(NC(=O)Cc2ccc(OC(C)(C)C(=O)O)cc2)c1 [EFAPROXIRAL] | 29.8 mmHg | 

System: not listed separately
Experiment: as §3
Format: functional, Homo sapiens
Outline: as §2

Structure (SMILES) | P50e
Cc1cc(C)cc(NC(=O)Cc2ccc(O[C@@]3(C(=O)O)CCC[C@@H]3C)cc2)c1 | 46.8 mmHg

System: not listed separately
Experiment: as §1
Format: functional, Homo sapiens
Outline: as §2

Structure (SMILES) | P50e
Cc1cc(C)cc(NC(=O)Cc2ccc(O[C@@]3(C(=O)O)CCC[C@@H]3C)cc2)c1 | 49.7 mmHg

System: not listed separately
Experiment: The difference between P50e and P50c tested.
Format: functional
Outline: as §2

Structure (SMILES) | ΔP50 (P50e minus P50c)
Cc1cc(C)cc(NC(=O)Cc2ccc(O[C@@]3(C(=O)O)CCC[C@@H]3C)cc2)c1 | 20.6 mmHg
Cc1cc(C)cc(NC(=O)Cc2ccc(OC3(C(=O)O)CCCC3)cc2)c1 | 42.3 mmHg
Cc1cc(C)cc(NC(=O)Cc2ccc(OC3(C(=O)O)CCCC3C)cc2)c1 (racemic) | 40.1 mmHg
Cc1cc(C)cc(NC(=O)Cc2ccc(O[C@]3(C(=O)O)CCC[C@H]3C)cc2)c1 | 47.6 mmHg
Cc1cc(C)cc(NC(=O)Cc2ccc(OC(C)(C)C(=O)O)cc2)c1 [EFAPROXIRAL] | 45.2 mmHg

System: not listed separately
Experiment: P50e is the value in the presence of the effector in whole blood in experiment 3 (in vitro)
Format: functional, Homo sapiens
Outline: as §2

Structure (SMILES) | P50e
Cc1cc(C)cc(NC(=O)Cc2ccc(O[C@@]3(C(=O)O)CCC[C@@H]3C)cc2)c1 | 42.4 mmHg
